Experimental findings from PubChem BioAssay are described below.

By inhibition is commonly meant the drop in the measured response relative to a control, in per cent.

Calls of active or inactive are those of the source.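 The calls were made as follows, unless noted: active = visually confirmed hit in the image check and inhibition above 20%; inconclusive = visually confirmed hit but inhibition not above 20%; inactive = no visual hit in the image check.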

Assay [1] in a line: inhibitors of TNFa-induced NFkB p65 translocation, primary screen, imaging, HUVEC, MLSMR starter and 10KST1 sets (AID 438;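 active = inhibition above 20% together with a positive visual image hit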;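 also: compound added about 3h40 before a 20 min TNFalpha stimulation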;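 as to inhibition: signal is the nuclear over cytoplasmic p65 intensity ratio per well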). The settings on record: HUVEC TNFa-induced p65 nuclear translocation; cell count: measured here: nuclei count (cytotoxicity indicator), at 2.08 µM; inhibition: at 2 µM, stronger effect = higher value, 0% TNFa-plus-vehicle, 100% no-TNFa wells.
A short description of assay [2]: inhibitors of E-selectin induction by TNFa, primary screen, imaging, HUVEC, immunofluorescence, MLSMR starter and 10KST1 sets (AID 487).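 As to inhibition: signal is fraction of cell area covered by stained E-selectin grains.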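 As to nuclei count: 100% = median nuclei count of all wells on the same plate.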 The settings on record: HUVEC TNFalpha-induced E-selectin immunofluorescence imaging, at 2 µM; inhibition: stronger effect = higher value; nuclei count: measured here: cell number, toxicity.
Assay [3] can be described thus: DUSP6 inhibitors restoring Erk phosphorylation by chemical complementation, primary imaging in DUSP6-transfected HeLa (AID 609;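 active = compounds giving at least 50% inhibition in the cell-based MKP-3 phosphatase rescue imaging test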;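 as to inhibition: phospho-Erk level distribution per well compared with pooled transfected vehicle control wells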). To be noted: HeLa MKP-3 transfected, phospho-Erk imaging KS statistic, at 10 µM, cells stimulated with TPA for 15 min.
In assay [4] the target is Dual specificity protein phosphatase 6 (Homo sapiens) (UniProt Q16828). The assay is described as above. The settings on record: HeLa MKP-3 transfected, phospho-Erk imaging KS statistic; at 10 µM; stronger effect = higher value; cells stimulated with TPA for 15 min.
Chain of Dual specificity protein phosphatase 6 (Homo sapiens) (Q16828 whole entry, looked up): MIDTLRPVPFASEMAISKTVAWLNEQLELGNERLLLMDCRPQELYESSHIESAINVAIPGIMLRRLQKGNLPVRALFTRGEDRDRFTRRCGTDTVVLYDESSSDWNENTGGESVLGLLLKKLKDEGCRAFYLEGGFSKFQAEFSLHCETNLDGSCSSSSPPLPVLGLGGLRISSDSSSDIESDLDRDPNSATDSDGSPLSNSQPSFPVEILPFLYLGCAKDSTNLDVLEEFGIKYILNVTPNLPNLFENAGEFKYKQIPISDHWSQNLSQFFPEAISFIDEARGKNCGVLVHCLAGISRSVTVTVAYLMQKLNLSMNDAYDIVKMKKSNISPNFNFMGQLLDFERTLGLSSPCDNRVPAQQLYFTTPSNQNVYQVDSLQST
In assay [5] the target is Voltage-gated potassium channel subunit beta-2 (Rattus norvegicus) (UniProt P62483). The assay is described as follows: KvBeta enzyme negative modulators, primary screen, biochemical, NADPH fluorescence (AID 622;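 active = fluorescence slope higher than the sample average by over 3 SD, cut at about -0.22 in these data, passing the limit was not always enough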;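 also: slope of raw intensity against log time taken from 70 to 1610 s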). To be noted: recombinant KvBeta, 4-cyanobenzaldehyde reduction, at 10 µM, stronger effect = higher value.
Chain of Voltage-gated potassium channel subunit beta-2 (Rattus norvegicus) (P62483 whole entry, looked up): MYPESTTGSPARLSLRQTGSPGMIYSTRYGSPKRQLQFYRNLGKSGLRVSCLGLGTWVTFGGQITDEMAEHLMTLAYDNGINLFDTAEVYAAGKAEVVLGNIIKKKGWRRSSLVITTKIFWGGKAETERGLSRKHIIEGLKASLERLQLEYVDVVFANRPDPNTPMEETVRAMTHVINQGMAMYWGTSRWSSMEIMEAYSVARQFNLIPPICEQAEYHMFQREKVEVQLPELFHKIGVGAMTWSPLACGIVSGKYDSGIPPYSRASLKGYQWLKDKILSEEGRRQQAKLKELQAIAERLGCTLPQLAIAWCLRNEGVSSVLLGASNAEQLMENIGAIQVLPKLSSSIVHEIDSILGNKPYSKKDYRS
Assay [6] has the same target. Description: KvBeta positive modulators, primary screen, biochemical, NADPH fluorescence (AID 623;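 active = NADPH fluorescence slope more negative than the mean of all samples by about 3 SD, 99.7% confidence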;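 also: fluorescence intensity change per second fitted from 20 to 320 s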). To be noted: Recombinant KvBeta, NADPH fluorescence decrease slope, 10 min; at 10 µM; stronger effect = lower value.
Assay [7] addresses Muscarinic acetylcholine receptor M4 (Homo sapiens) (UniProt P08173). The assay is described as follows: compounds altering M4/GIRK thallium flux, either direction, primary screen, M4 allosteric agonist project, cell-based, HEK293 M4/GIRK, BTC-AM (AID 625;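 active = fluorescence slope after compound addition differing from the mean of all tested samples at 99.7% confidence, mostly higher but some lower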;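 also: thallium influx through GIRK channels coupled to M4 in HEK293 cells with BTC-AM dye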). The settings on record: at 10 µM, actives lie on both sides. The essentials: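 assay system = HEK293 cells with M4 receptor and GIRK channels | medium = pH 7.3 thallium assay buffer | doses = 10 µM final, single point | timing = cells overnight at 37 °C, BTC-AM loading 1 h, reads 2 min total | signal = BTC-AM fluorescence, 1 Hz kinetic reads | read-out = post-addition slope, 15–24 s, of baseline-normalized fluorescence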

Assay [8] is described as follows: inhibitors of larval lipid processing in zebrafish, primary screen, whole organism, PED6 fluorescence, gall bladder and intestine (AID 686;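 active = a full or partial loss of lipid-probe fluorescence in the fish gall bladder, intestine or both, judged by eye; inactive = no fluorescence loss, or compound toxic to the fish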;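 also: larvae 5 to 7 days old with five fish per well; signal comes from phospholipase A2 cleavage of quenched PED6 carried via bile; overnight exposure to compound and PED6 before scoring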). The settings on record: Zebrafish larvae PED6 lipid processing, fluorescence scoring; screened at 20 µM (by protocol). In a few lines:
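Also added: quenched phospholipase substrate PED6, 100 nM final, ingested by larvae; System: zebrafish larvae, 5-7 d; Quantity: 5 larvae per well; Compound: 20 µM single dose; Schedule: overnight compound and PED6 incubation; Read-out: visual per-well fluorescence inhibition score; Measured by: By-eye fluorescence microscopy; Medium: E3.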

Assay [9] can be described thus: inhibitors of Chlamydomonas gravitaxis, primary screen, whole organism, Chlamydomonas reinhardtii, WT vs cilia-less mutant, absorbance, 96-well (AID 463189;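 active = inhibition at or above 50% relative to wild type and mutant plate controls; inactive = inhibition below 50%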;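 also: 0% = wild type cc124 cells in DMSO and 100% = ciliumless bld1 mutant cells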). The settings on record: OD600 absorbance, 2 days, at 10 µM, stronger effect = higher value.
[10] abbreviates: measured here: cell density z-score.
[11] abbreviates: measured here: nuclear c-Myc green intensity z-score.
The mark [12] stands for this setting: measured here: nuclear pErk red intensity z-score, stronger effect = higher value.

Chain of Muscarinic acetylcholine receptor M4 (Homo sapiens) (P08173 whole entry, looked up): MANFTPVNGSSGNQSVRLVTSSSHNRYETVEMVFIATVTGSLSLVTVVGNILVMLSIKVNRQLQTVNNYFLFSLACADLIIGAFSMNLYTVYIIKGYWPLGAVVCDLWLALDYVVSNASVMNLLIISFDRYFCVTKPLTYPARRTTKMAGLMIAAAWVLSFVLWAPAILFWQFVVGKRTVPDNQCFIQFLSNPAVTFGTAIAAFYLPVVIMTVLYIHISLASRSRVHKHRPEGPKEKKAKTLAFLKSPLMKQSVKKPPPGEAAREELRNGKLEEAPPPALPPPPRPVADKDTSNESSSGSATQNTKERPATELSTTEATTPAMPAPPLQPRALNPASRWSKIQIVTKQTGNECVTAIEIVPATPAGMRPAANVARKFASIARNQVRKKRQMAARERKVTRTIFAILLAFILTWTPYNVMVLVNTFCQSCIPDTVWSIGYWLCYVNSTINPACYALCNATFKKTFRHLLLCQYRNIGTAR

Turning to `CCOC(=O)C1CCN(c2nc3ccccc3nc2C(C#N)C(=O)OC(C)COC)CC1` (stereo not given), the cell count in assay [1] is 633. Also, the inhibition is -11.6% (inactive) in assay [1], -4.7% (inactive) in [2], -5.81% (inactive) in [4] and 6.91% (inactive) in assay [9]. The nuclei count in assay [2] amounted to 160%. In addition, the z-score is 0.378 in assay [3] (setting [10]), -0.378 in assay [3] (setting [11]) and -0.33 in assay [3] (setting [12]). Moreover, the fluorescence slope in [5] is -0.488 (inactive); in assay [7], 0.00472 (inactive). Moreover, the NADPH fluorescence slope in assay [6] was -8.1e-05 (inactive). For the same compound, the result in assay [8] was inactive.

As to `Cc1ccc(OCC(O)CNS(=O)(=O)c2ccccc2C(=O)O)cc1` (stereo not given), the cell count in assay [1] was found to be 625. For the same compound, the inhibition in assay [1] was -11.3% (inactive); in [2] it was -18.3% (inactive); in assay [4], 21.4% (inactive); in assay [9], -7.23% (inactive). In assay [2], this compound had a nuclei count of 152%. Moreover, the values for the z-score in assay [3] (setting [10]), in [3] (setting [11]) and in [3] (setting [12]) were 0.248, 0.991 and -0.853, respectively. Further, the figures for the fluorescence slope in assay [5] and in [7] were -0.412 (inactive) and 0.00639 (inactive), respectively. Also, the NADPH fluorescence slope in assay [6] is -2.6e-05 (inactive). Besides, the compound was classed as inactive in [8].

As to `Cc1cc(NCCNC2=CC(=O)CCC2)nc2ccccc12`, in assay [1], the cell count amounted to 473. Moreover, the inhibition in assay [1] is -10.2% (inactive); in [2], -41.3% (inactive); in [4], -3.97% (inactive); in assay [9], -12.8% (inactive). The nuclei count in [2] was 148%. Further, the figures for the z-score in assay [3] (setting [10]), in assay [3] (setting [11]) and in assay [3] (setting [12]) were -0.963, 1.28 and -0.176, respectively. For the same compound, the fluorescence slope in assay [5] is -0.431 (inactive); in [7], 0.0072 (inactive). In assay [6], the NADPH fluorescence slope was -4.6e-05 (inactive). Moreover, the compound was classed as inactive in [8].

Turning to `COC(=O)NCC12CC3CC(C1)CC(CNC(=O)OC)(C3)C2`, in [1], the cell count came to 541. The inhibition in assay [1] was 2.3% (inactive); in assay [2], -75% (inactive); in [4], 5.42% (inactive); in [9], -5.97% (inactive). Further, the nuclei count in assay [2] was found to be 122%. Also, the z-score in [3] (setting [10]) is 0.785; in assay [3] (setting [11]), 1.4; in assay [3] (setting [12]), -1.34. Further, the fluorescence slope in [5] is -0.467 (inactive); in assay [7], 0.00455 (inactive). In [6], the NADPH fluorescence slope was -0.0001 (inactive). Further, the compound was called inactive in assay [8].

With `COc1ccc(CNc2oc(COc3ccc(Cl)cc3)nc2C#N)cc1`, in [1], the cell count stood at 484. The inhibition in assay [1] was 5.8% (inactive); in [2], -33.3% (inactive); in assay [4], -5.62% (inactive); in [9] it was 2.55% (inactive). In addition, the nuclei count in [2] was found to be 164%. In addition, the z-score in assay [3] (setting [10]) amounted to 0.0253; in assay [3] (setting [11]), 0.364; in [3] (setting [12]) it was 0.0628. The fluorescence slope is -0.474 (inactive) in assay [5] and 0.00987 (inactive) in [7]. Moreover, the NADPH fluorescence slope in assay [6] was -3.7e-05 (inactive). Besides, in assay [8], the compound was classed as inactive.

`Nc1ccc2c3c(cccc13)CC2`: in assay [1], the cell count is 400. The inhibition in [1] is -4.5% (inactive); in assay [2], -74% (inactive); in assay [4], 9.37% (inactive); in assay [9], -6.34% (inactive). Besides, in assay [2], the nuclei count was found to be 108%. In addition, the z-score in [3] (setting [10]) is 0.938; in assay [3] (setting [11]) it was 0.125; in assay [3] (setting [12]), -0.141. For the same compound, the fluorescence slope in assay [5] was -0.281 (inactive); in [7] it was 0.00407 (inactive). Further, in [6], the NADPH fluorescence slope is -2.2e-05 (inactive). The compound was called inactive in [8].

Regarding `CCN(CC)CCOC(=O)c1c(C)n(C)c2ccc(OC)cc12`, in assay [1], the cell count was 669. Besides, the inhibition in [1] was -3.7% (inactive); in assay [2], -50.2% (inactive); in assay [4] it was 4.37% (inactive); in [9], 32.6% (inactive). The nuclei count in [2] was determined as 150%. The values for the z-score in assay [3] (setting [10]), in assay [3] (setting [11]) and in assay [3] (setting [12]) were 0.791, -1.04 and -1.03, respectively. Further, the figures for the fluorescence slope in [5] and in assay [7] were -0.466 (inactive) and 0.00645 (inactive), respectively. Moreover, the NADPH fluorescence slope in [6] was -0.000107 (inactive). The compound was called inactive in assay [8].

As to `Cc1cc(C)c(C#N)c(OCC(=O)c2ccccc2)n1`, in assay [1], the cell count worked out at 450. For the same compound, the inhibition was -5.3% (inactive) in assay [1], -69% (inactive) in assay [2], -3.95% (inactive) in assay [4] and -6.74% (inactive) in [9]. This compound also had a nuclei count in [2] of 156%. Also, the z-score was -0.815 in assay [3] (setting [10]), 1.05 in assay [3] (setting [11]) and 0.134 in assay [3] (setting [12]). Moreover, the fluorescence slope is -0.405 (inactive) in assay [5] and 0.00481 (inactive) in assay [7]. Also, the NADPH fluorescence slope in assay [6] is -3.4e-05 (inactive). Also, the compound was classed as inactive in [8].

For `CCn1c(SCC(=O)NCc2ccco2)nnc1-c1ccc(N)cc1`, the cell count in assay [1] is 669. Also, the inhibition in [1] is -1% (inactive); in [2] it was 19.4% (inactive); in assay [4], -3.95% (inactive); in assay [9], 6.36% (inactive). In [2], this compound came in with a nuclei count of 189%. Besides, the z-score in assay [3] (setting [10]) is -0.439; in assay [3] (setting [11]) it was 0.193; in [3] (setting [12]) it was -0.177. The fluorescence slope in assay [5] was -0.491 (inactive); in assay [7] it was 0.00557 (inactive). The NADPH fluorescence slope in assay [6] was -4.4e-05 (inactive). For the same compound, the compound was classed as inactive in assay [8].

With `CC(C)COC(=O)CCNc1n[nH]c(=O)[nH]c1=O`, the cell count in assay [1] was 622. Besides, the inhibition in [1] was -4.8% (inactive); in [2] it was -26.4% (inactive); in [4], -11.5% (inactive); in [9], -4.85% (inactive). This compound yielded a nuclei count in assay [2] of 174%. Besides, the z-score in assay [3] (setting [10]) is 0.623; in [3] (setting [11]), -0.835; in [3] (setting [12]) it was -0.389. The fluorescence slope in assay [5] is -0.505 (inactive); in assay [7] it was 0.00627 (inactive). Further, the NADPH fluorescence slope in assay [6] is -4.2e-05 (inactive). The result in assay [8] was inactive.
